Data reported in ChEMBL document CHEMBL3045648, “Proapoptotic effects of novel pentabromobenzylisothioureas in human leukemia cell lines” (2012).
The source made the active and inactive calls. The calls are words filed in the database; no cut-off is given here.

What follows are compounds tested on K562 (assay: Induction of cell cycle arrest in Homo sapiens (human) K562 cells assessed as G2/M phase cells at 10 uM after 48 hr by PI-staining based flow cytometric analysis (reference value: 19.1 +/- 3.9%)). Settings: not given.
Assay type: functional
Outline: (§1)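 Cells treated 48 h with DMSO solvent controls, washed in cold PBS and fixed in 70% ethanol at −20°C for at least 24 h. Stained 30 min in the dark at room temperature with 50 μg/ml PI and 100 μg/ml RNase in PBS/0.1% Triton X-100. DNA content measured by flow cytometry and phase percentages modelled; mean ± SD, n ≥ 4.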

Compound	Activity
Br.C/N=C(/NC)SCc1c(Br)c(Br)c(Br)c(Br)c1Br	9%

Each compound was assayed on K562 (assay: Induction of cell cycle arrest in Homo sapiens (human) K562 cells assessed as S phase cells at 10 uM after 48 hr by PI-staining based flow cytometric analysis (reference value: 43.3 +/- 3.4%)). Settings: not given.
Assay type: functional
Outline: as §1

Compound	Activity
Br.C/N=C(/NC)SCc1c(Br)c(Br)c(Br)c(Br)c1Br	35.5%

What follows are compounds tested on K562 (assay: Induction of cell cycle arrest in Homo sapiens (human) K562 cells assessed as G1 phase cells at 10 uM after 48 hr by PI-staining based flow cytometric analysis (reference value: 37.6 +/- 3.2 %)). Settings: not given.
Assay type: functional
Outline: as §1

Compound	Activity
Br.C/N=C(/NC)SCc1c(Br)c(Br)c(Br)c(Br)c1Br	55.5%

Each compound was assayed on K562 (assay: Induction of cell cycle arrest in Homo sapiens (human) K562 cells assessed as decrease in G2/M phase cells after 48 hr by PI-staining based flow cytometric analysis). Settings: not given.
Assay type: functional
Outline: as §1

Compound	Activity
Br.C=CCNC(=N)SCc1c(Br)c(Br)c(Br)c(Br)c1Br	Dose-dependent effect
Br.C/N=C(/NC)SCc1c(Br)c(Br)c(Br)c(Br)c1Br	Dose-dependent effect

These compounds were tested on K562 (assay: Induction of cell cycle arrest in Homo sapiens (human) K562 cells assessed as cells accumulation of G1/S phase cells after 48 hr by PI-staining based flow cytometric analysis). Settings: not given.
Assay type: functional
Outline: as §1

Compound	Activity
Br.C=CCNC(=N)SCc1c(Br)c(Br)c(Br)c(Br)c1Br	Dose-dependent effect
Br.C/N=C(/NC)SCc1c(Br)c(Br)c(Br)c(Br)c1Br	Dose-dependent effect

Each compound was assayed on K562 (assay: Induction of cell cycle arrest in Homo sapiens (human) K562 cells assessed as accumulation of G1 phase cells after 48 hr by PI-staining based flow cytometric analysis). Settings: not given.
Assay type: functional
Outline: as §1

Compound	Activity
Br.C=CCNC(=N)SCc1c(Br)c(Br)c(Br)c(Br)c1Br	Dose-dependent effect
Br.C/N=C(/NC)SCc1c(Br)c(Br)c(Br)c(Br)c1Br	Dose-dependent effect

These compounds were tested on HL-60 (assay: Induction of cell cycle arrest in Homo sapiens (human) HL60 cells assessed as decrease in G2/M phase cells after 48 hr by PI-staining based flow cytometric analysis). Settings: not given.
Assay type: functional
Outline: as §1

Compound	Activity
Br.C=CCNC(=N)SCc1c(Br)c(Br)c(Br)c(Br)c1Br	Dose-dependent effect
Br.C/N=C(/NC)SCc1c(Br)c(Br)c(Br)c(Br)c1Br	Dose-dependent effect

Each compound was assayed on HL-60 (assay: Induction of cell cycle arrest in Homo sapiens (human) HL60 cells assessed as cells accumulation of G1/S phase cells after 48 hr by PI-staining based flow cytometric analysis). Settings: not given.
Assay type: functional
Outline: as §1

Compound	Activity
Br.C=CCNC(=N)SCc1c(Br)c(Br)c(Br)c(Br)c1Br	Dose-dependent effect
Br.C/N=C(/NC)SCc1c(Br)c(Br)c(Br)c(Br)c1Br	Dose-dependent effect

What follows are compounds tested on HL-60 (assay: Induction of cell cycle arrest in Homo sapiens (human) HL60 cells assessed as accumulation of G1 phase cells after 48 hr by PI-staining based flow cytometric analysis). Settings: not given.
Assay type: functional
Outline: as §1

Compound	Activity
Br.C=CCNC(=N)SCc1c(Br)c(Br)c(Br)c(Br)c1Br	Dose-dependent effect
Br.C/N=C(/NC)SCc1c(Br)c(Br)c(Br)c(Br)c1Br	Dose-dependent effect

These compounds were tested on HL-60 (assay: Induction of apoptosis in Homo sapiens (human) HL60 cells assessed as PARP cleavage at 8 uM after 48 hr by FITC conjugated antiPARP-staining based flow cytometric analysis). Settings: not given.
Assay type: functional, cell-based
Outline: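 Cells in RPMI-1640 with 10% heat-inactivated FBS, seeded at 2.5 × 10^5 cells/ml and treated from DMSO solution. Controls got the same solvent volume. Harvested 48 h post-treatment and washed twice in PBS. Stained with FITC anti-PARP antibody specific for the 85 kDa cleaved fragment. Flow cytometry reported fluorescence intensity, with negative (M1) and positive (M2) gates.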

Compound	Activity
Br.C/N=C(/NC)SCc1c(Br)c(Br)c(Br)c(Br)c1Br	Active

What follows are compounds tested on K562 (assay: Induction of apoptosis in Homo sapiens (human) K562 cells assessed as mitochondrial membrane depolarization at 10 uM after 48 hr by JC-1 staining based flow cytometric analysis (reference value: 6.1 +/- 0.9%)). Settings: not given.
Assay type: functional

Compound	Activity
Br.C=CCNC(=N)SCc1c(Br)c(Br)c(Br)c(Br)c1Br	60%
Br.C/N=C(/NC)SCc1c(Br)c(Br)c(Br)c(Br)c1Br	77.7%

The compounds below were run on HL-60 (assay: Induction of apoptosis in Homo sapiens (human) HL60 cells assessed as mitochondrial membrane depolarization at 5 uM after 48 hr by JC-1 staining based flow cytometric analysis (reference value: 7.7 +/- 2.4%)). Settings: not given.
Assay type: functional

Compound	Activity
Br.C=CCNC(=N)SCc1c(Br)c(Br)c(Br)c(Br)c1Br	12.8%
Br.C/N=C(/NC)SCc1c(Br)c(Br)c(Br)c(Br)c1Br	93.1%

What follows are compounds tested on HL-60 (assay: Induction of apoptosis in Homo sapiens (human) HL60 cells assessed as apoptotic nuclei at 8 uM after 48 hr by DAPI/sulforhodamine 101-stainihng based fluorescence micrscopic analysis). Settings: not given.
Assay type: functional, cell-based
Outline: (§2)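 Exponentially growing cells seeded at 2.5 × 10^5 cells/ml, exposed 48 h, DMSO solvent controls. Washed in cold PBS and fixed in 70% ethanol at −20°C for at least 24 h. Stained with 1.0 μg/ml DAPI plus 20 μg/ml sulforhodamine 101. Nuclear morphology scored by fluorescence microscopy.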

Compound	Activity
Br.C/N=C(/NC)SCc1c(Br)c(Br)c(Br)c(Br)c1Br	Active

Each compound was assayed on K562 (assay: Induction of apoptosis in Homo sapiens (human) K562 cells from 24 to 48 hr by annexinV/PI-staining based flow cytometric analysis). Settings: not given.
Assay type: functional, cell-based
Outline: (§3)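 Cells seeded at 2.5 × 10^5 cells/ml in RPMI-1640/10% FBS, treated 24 or 48 h, DMSO solvent controls. Rinsed twice in cold PBS and resuspended at 2 × 10^6 cells/ml in binding buffer. Labelled with annexin V-FITC and PI for 15 min at room temperature in the dark. Flow cytometry within 1 h; mean ± SD, n ≥ 4.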

Compound	Activity
Br.C=CCNC(=N)SCc1c(Br)c(Br)c(Br)c(Br)c1Br	Dose-dependent effect
Br.C/N=C(/NC)SCc1c(Br)c(Br)c(Br)c(Br)c1Br	Dose-dependent effect

What follows are compounds tested on HL-60 (assay: Induction of apoptosis in Homo sapiens (human) HL60 cells assessed as concentrated chromatin at 8 uM after 48 hr by DAPI/sulforhodamine 101-stainihng based fluorescence micrscopic analysis). Settings: not given.
Assay type: functional, cell-based
Outline: as §2

Compound	Activity
Br.C/N=C(/NC)SCc1c(Br)c(Br)c(Br)c(Br)c1Br	Active

The compounds below were run on HL-60 (assay: Induction of apoptosis in Homo sapiens (human) HL60 cells from 24 to 48 hr by annexinV/PI-staining based flow cytometric analysis). Settings: not given.
Assay type: functional, cell-based
Outline: as §3

Compound	Activity
Br.C=CCNC(=N)SCc1c(Br)c(Br)c(Br)c(Br)c1Br	Dose-dependent effect
Br.C/N=C(/NC)SCc1c(Br)c(Br)c(Br)c(Br)c1Br	Dose-dependent effect

What follows are compounds tested on K562 (assay: Induction of apoptosis in Homo sapiens (human) K562 cells at 10 to 20 uM by annexinV/PI-staining based flow cytometric analysis). Settings: TDE = time-dependent effect.
Assay type: functional, cell-based
Outline: as §3

Compound	Activity
Br.C=CCNC(=N)SCc1c(Br)c(Br)c(Br)c(Br)c1Br	tde
Br.C/N=C(/NC)SCc1c(Br)c(Br)c(Br)c(Br)c1Br	tde

These compounds were tested on HL-60 (assay: Induction of apoptosis in Homo sapiens (human) HL60 cells at 5 to 8 uM by annexinV/PI-staining based flow cytometric analysis). Settings: TDE = time-dependent effect.
Assay type: functional, cell-based
Outline: as §3

Compound	Activity
Br.C=CCNC(=N)SCc1c(Br)c(Br)c(Br)c(Br)c1Br	tde
Br.C/N=C(/NC)SCc1c(Br)c(Br)c(Br)c(Br)c1Br	tde

What follows are compounds tested on K562 (assay: Induction of cell cycle arrest in Homo sapiens (human) K562 cells assessed as G1 phase cells at 20 uM after 48 hr by PI-staining based flow cytometric analysis (reference value: 37.6 +/- 3.2 %)). Settings: not given.
Assay type: functional
Outline: as §1

Compound	Activity
Br.C/N=C(/NC)SCc1c(Br)c(Br)c(Br)c(Br)c1Br	55%

Each compound was assayed on K562 (assay: Induction of cell cycle arrest in Homo sapiens (human) K562 cells assessed as G2/M phase cells at 20 uM after 48 hr by PI-staining based flow cytometric analysis (reference value: 19.1 +/- 3.9%)). Settings: not given.
Assay type: functional
Outline: as §1

Compound	Activity
Br.C/N=C(/NC)SCc1c(Br)c(Br)c(Br)c(Br)c1Br	2.5%

Each compound was assayed on K562 (assay: Induction of cell cycle arrest in Homo sapiens (human) K562 cells assessed as S phase cells at 20 uM after 48 hr by PI-staining based flow cytometric analysis (reference value: 43.3 +/- 3.4%)). Settings: not given.
Assay type: functional
Outline: as §1

Compound	Activity
Br.C/N=C(/NC)SCc1c(Br)c(Br)c(Br)c(Br)c1Br	42.5%
